The results in this text go back to ChEMBL document CHEMBL4049394, “Desing and synthesis of potent anti-Trypanosoma cruzi agents new thiazoles derivatives which induce apoptotic parasite death” (Eur J Med Chem, 2017).

Data set [1] concerns Trypanosoma cruzi. As to the kind of experiment: Antitrypanosomal activity against bloodstream trypomastigote stage of Trypanosoma cruzi Y infected in monkey LLC-MK2 cells measured after 24 hrs by neubauer chamber method. Type of data set: functional. Particulars: LLC-MK2, in Primates. The procedure, abridged: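 Y strain trypomastigotes taken from LLC-MK2 culture supernatant and held in RPMI-1640 with 10% FBS. Seeded at 4×10^5 cells/well and treated in triplicate for 24 h at 37 °C, 5% CO2. Motile parasites counted in a Neubauer chamber against untreated wells. IC50 by nonlinear regression from at least seven concentrations. Experiment repeated; SD < 10% of mean required.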

The test system of data set [2] is Trypanosoma cruzi. As to the kind of experiment: Antitrypanosomal activity against Trypanosoma cruzi Dm28c epimastigotes measured after 4 to 5 days by neubauer chamber method. Type of data set: functional. Summed up: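 Dm28c epimastigotes in LIT with 10% FBS, 1% hemin and gentamycin at 27 °C. Seeded at 10^6 cells/well and treated in triplicate for 4 days (table footnote: 5 days). Parasites counted in a Neubauer chamber against untreated wells as 100%. IC50 by nonlinear regression from at least five concentrations. Experiment repeated; only values with SD < 10% of mean kept.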

Data set [3] can be described thus: Cytotoxicity against mouse J774A.1 cells after 24 to 72 hrs by MTT assay. Type of data set: cell-based, J774.A1. Particulars: read-out: MNCC. Summed up: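 J774A.1 macrophages in DMEM with 10% heat-inactivated FBS at 37 °C, 5% CO2. Seeded at 1×10^5 cells/well, 24 h preincubation, then compounds at 1–100 µg/mL for 72 h (table footnote: viability at 24 h). MTT 2 h, formazan dissolved in DMSO, absorbance read at 570 nm. Highest non-cytotoxic concentration reported.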

A short description of data set [4]: Selectivity index, ratio of highest non-cytotoxic concentration for mouse J774A.1 cells to CC50 for bloodstream trypomastigote stage of Trypanosoma cruzi Y infected in monkey LLC-MK2 cells. The format is toxicity, cell-based. Particulars: read-out: Selectivity Index. The procedure, abridged:
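Selectivity index is the highest non-cytotoxic concentration in J774A.1 macrophages divided by the 50% value against Y strain trypomastigotes measured after 24 h.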

The target of data set [5] is Cruzipain (Trypanosoma cruzi) (UniProt P25779). Nature of the data set: Inhibition of Trypanosoma cruzi cruzain at 50 uM using Z-phe-Arg-aminomethylcoumarin as substrate pretreated for 10 mins measured for 5 mins by fluorometric method relative to control. Summed up:
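Cruzain at 0.5 nM in 0.1 M sodium acetate pH 5.5 with 0.1 mM β-mercaptoethanol and 0.01% Triton X-100. Compound screened at 50 µM after a 10-min preincubation with enzyme, then 2.5 µM Z-FR-AMC added. AMC fluorescence (ex 340/em 440 nm) followed for 5 min. Activity taken from initial rates relative to a DMSO control. Two independent experiments, each in triplicate.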

Data set [6] deals with Trypanosoma cruzi. Nature of the data set: Potency index, ratio of benznidazole CC50 to compound CC50 for bloodstream trypomastigote stage of Trypanosoma cruzi Y infected in monkey LLC-MK2 cells. The format is functional.
Data set [7] has as its system Trypanosoma cruzi. Nature of the data set: Potency index, ratio of benznidazole CC50 to compound CC50 for Trypanosoma cruzi Dm28c epimastigotes. Type of data set: functional.
The test system of data set [8] is Trypanosoma cruzi. Nature of the data set: Induction of apoptosis in bloodstream trypomastigote stage of Trypanosoma cruzi Y infected in monkey LLC-MK2 cells assessed as necrotic cells at 5 uM measured after 24 hrs by Annexin-V-FITC/propidium iodide staining based flow cytometric method (reference value: 0.014%). Type of data set: functional.
For data set [9], the system named is Trypanosoma cruzi. Nature of the data set: Induction of apoptosis in bloodstream trypomastigote stage of Trypanosoma cruzi Y infected in monkey LLC-MK2 cells assessed as necrotic cells at 25 uM measured after 24 hrs by Annexin-V-FITC/propidium iodide staining based flow cytometric method (reference value: 0.014%). The format is functional.

Sequence of Cruzipain (Trypanosoma cruzi) (P25779 123-467 limits assumed): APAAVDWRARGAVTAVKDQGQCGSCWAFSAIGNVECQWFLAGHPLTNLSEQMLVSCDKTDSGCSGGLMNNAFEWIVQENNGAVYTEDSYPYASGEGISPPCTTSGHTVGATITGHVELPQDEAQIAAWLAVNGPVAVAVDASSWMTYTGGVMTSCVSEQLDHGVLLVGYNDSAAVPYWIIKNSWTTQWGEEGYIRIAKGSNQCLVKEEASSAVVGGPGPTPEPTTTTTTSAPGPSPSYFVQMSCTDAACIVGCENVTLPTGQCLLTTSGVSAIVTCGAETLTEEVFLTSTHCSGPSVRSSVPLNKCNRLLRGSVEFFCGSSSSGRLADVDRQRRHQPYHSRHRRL

Turning to `C/C(=N\N=c1/scc(-c2ccc(Cl)c(Cl)c2)n1-c1ccccc1)c1ccccn1`, the figures for the CC50 in the data set with Trypanosoma cruzi [1] and in the data set on Trypanosoma cruzi [2] were 1.9 µM and 13.9 µM, respectively. In addition, in data set [3], the MNTC amounted to 8 µM. Further, the selectivity ratio in data set [4] came out at 4.

Regarding `C/C(=N\N=c1/scc(-c2ccc(Cl)cc2)n1C)c1ccccn1`, in the data set on Trypanosoma cruzi [1], the CC50 is 4.5 µM. The MNTC in data set [3] stood at 20 µM. Moreover, in data set [4], the selectivity ratio was determined as 4.

For the compound `CNC(=S)N/N=C(\C)c1ccccn1`, the CC50 in the data set with Trypanosoma cruzi [1] came out at 8.8 µM. Moreover, in [3], the MNTC is 22 µM. Moreover, the selectivity ratio in data set [4] came out at 2.5.

Turning to `C/C(=N\N=c1/scc(-c2ccc3ccccc3c2)n1C)c1ccccn1`, the CC50 was found to be 3 µM with Trypanosoma cruzi [1] and 8.2 µM in the data set with Trypanosoma cruzi [2]. For the same compound, the MNTC in data set [3] is 30 µM. In data set [4], the selectivity ratio worked out at 10.

For the compound `C/C(=N\N=c1/scc(-c2cccc([N+](=O)[O-])c2)n1-c1ccccc1)c1ccccn1`, the CC50 with Trypanosoma cruzi [1] was 1.9 µM; in the data set with Trypanosoma cruzi [2] it was 11 µM. Also, the MNTC in data set [3] was 10 µM. In addition, in data set [4], the selectivity ratio was determined as 5.

`C/C(=N\N=c1/scc(-c2ccc(Cl)cc2Cl)n1C)c1ccccn1`: the CC50 in the data set on Trypanosoma cruzi [1] amounted to 13 µM; in the data set on Trypanosoma cruzi [2], 31.6 µM. Moreover, in data set [3], the MNTC was found to be 14 µM. Besides, in data set [4], the selectivity ratio amounted to 1.

With `C/C(=N\N=c1/scc(-c2ccc(Cl)cc2)n1-c1ccccc1)c1ccccn1`, the results for the CC50 in the data set with Trypanosoma cruzi [1] and in the data set with Trypanosoma cruzi [2] were 2 µM and 9.1 µM, respectively. Further, the MNTC in data set [3] amounted to 13 µM. In addition, in [4], the selectivity ratio was found to be 7.

Turning to `C/C(=N\N=c1/scc(-c2ccc(-c3ccccc3)cc2)n1C)c1ccccn1`, the figures for the CC50 with Trypanosoma cruzi [1] and in the data set with Trypanosoma cruzi [2] were 2.2 µM and 66.6 µM, respectively. Further, the MNTC in [3] is 6 µM. The selectivity ratio in data set [4] came out at 3.

As to `C/C(=N\N=c1/scc(-c2ccccc2)n1C)c1ccccn1`, the CC50 is 4 µM with Trypanosoma cruzi [1] and 56 µM with Trypanosoma cruzi [2]. For the same compound, the MNTC in data set [3] was 4 µM. The selectivity ratio in data set [4] worked out at 1. Moreover, the inhibition in data set [5] came to 70%.

Turning to `C/C(=N\N=c1/sc(C)c(-c2ccccc2)n1-c1ccccc1)c1ccccn1`, the CC50 in the data set on Trypanosoma cruzi [1] stood at 2.3 µM; with Trypanosoma cruzi [2], 15.5 µM. Further, the MNTC in data set [3] is 43 µM. In addition, the selectivity ratio in [4] stood at 19.

With `COc1ccc(-c2cs/c(=N\N=C(/C)c3ccccn3)n2C)cc1`, the CC50 with Trypanosoma cruzi [1] is 4.6 µM; with Trypanosoma cruzi [2], 4.5 µM. Further, the MNTC in data set [3] worked out at 20 µM. The selectivity ratio in data set [4] is 4.

Regarding `C/C(=N\N=c1/sc(C)c(-c2ccc(Br)cc2)n1-c1ccccc1)c1ccccn1`, the figures for the CC50 with Trypanosoma cruzi [1] and in the data set on Trypanosoma cruzi [2] were 3.1 µM and 17.1 µM, respectively. In [3], the MNTC stood at 30 µM. Besides, the selectivity ratio in data set [4] turned out to be 10.

With `C/C(=N\N=c1/sc(C)c(-c2ccccc2)n1C)c1ccccn1`, the results for the CC50 with Trypanosoma cruzi [1] and in the data set with Trypanosoma cruzi [2] were 2.7 µM and 6.2 µM, respectively. Moreover, the MNTC in data set [3] was determined as 97 µM. Besides, in data set [4], the selectivity ratio came to 36. For the same compound, the inhibition in [5] turned out to be 73%.

As for `C/C(=N\N=c1/scc(-c2ccccc2)n1-c1ccccc1)c1ccccn1`, the CC50 in the data set with Trypanosoma cruzi [1] amounted to 6.3 µM; in the data set on Trypanosoma cruzi [2], 93.4 µM. In addition, the MNTC in data set [3] stood at 51 µM. Moreover, in data set [4], the selectivity ratio is 8.

Turning to `C/C(=N\N=c1/scc(-c2ccc(Br)cc2)n1-c1ccccc1)c1ccccn1`, the CC50 was determined as 1.8 µM with Trypanosoma cruzi [1] and 6.3 µM in the data set with Trypanosoma cruzi [2]. Besides, the MNTC in data set [3] stood at 10 µM. Moreover, the selectivity ratio in data set [4] worked out at 6.

In the case of `C/C(=N\N=c1/scc(-c2ccc(Cl)c(Cl)c2)n1C)c1ccccn1`, the figures for the CC50 in the data set on Trypanosoma cruzi [1] and in the data set with Trypanosoma cruzi [2] were 2.3 µM and 6.9 µM, respectively. In data set [3], the MNTC stood at 11 µM. Moreover, the selectivity ratio in data set [4] was 5. Further, the Ratio in the data set on Trypanosoma cruzi [6] was found to be 3; in the data set with Trypanosoma cruzi [7] it was 7.

Consider `C/C(=N\N=c1/scc(-c2ccc(F)cc2)n1C)c1ccccn1`, for which the CC50 in the data set on Trypanosoma cruzi [1] turned out to be 5.6 µM; in the data set on Trypanosoma cruzi [2] it was 8.5 µM. Besides, the MNTC in data set [3] was 12 µM. Besides, in data set [4], the selectivity ratio came to 2.

With `C/C(=N\N=c1/scc(-c2ccc([N+](=O)[O-])cc2)n1-c1ccccc1)c1ccccn1`, the CC50 in the data set with Trypanosoma cruzi [1] came to 3.1 µM; in the data set with Trypanosoma cruzi [2] it was 87.4 µM. Also, the MNTC in [3] was determined as 23 µM. The selectivity ratio in [4] worked out at 7.

With `C/C(=N\N=c1/scc(-c2cccc([N+](=O)[O-])c2)n1C)c1ccccn1`, the CC50 came out at 2.4 µM in the data set with Trypanosoma cruzi [1] and 7.8 µM in the data set on Trypanosoma cruzi [2]. In addition, the MNTC in data set [3] stood at 82 µM. Also, the selectivity ratio in [4] was determined as 34. The Ratio in the data set on Trypanosoma cruzi [6] worked out at 3.

As for `C/C(=N\N=c1/scc(-c2ccc([N+](=O)[O-])cc2)n1C)c1ccccn1`, the CC50 in the data set on Trypanosoma cruzi [1] is 7 µM; in the data set on Trypanosoma cruzi [2], 13.7 µM. Moreover, the MNTC in [3] amounted to 36 µM. Besides, the selectivity ratio in data set [4] was 5.

Regarding `O=C(Cn1ccnc1[N+](=O)[O-])NCc1ccccc1` [BENZNIDAZOLE], the figures for the CC50 with Trypanosoma cruzi [1] and in the data set on Trypanosoma cruzi [2] were 6.2 µM and 48.8 µM, respectively. In data set [3], the MNTC turned out to be 44.7 µM. In addition, the selectivity ratio in data set [4] stood at 7.2. The figures for the Activity in the data set on Trypanosoma cruzi [8] and with Trypanosoma cruzi [9] were 4.2% and 56.4%, respectively.

With `C/C(=N\N=c1/sc(C)c(-c2ccc(Br)cc2)n1C)c1ccccn1`, the CC50 is 3.4 µM with Trypanosoma cruzi [1] and 2.9 µM in the data set with Trypanosoma cruzi [2]. Moreover, in [3], the MNTC is 68 µM. Further, in [4], the selectivity ratio came out at 20.

In the case of `C/C(=N\N=c1/scc(-c2ccc3ccccc3c2)n1-c1ccccc1)c1ccccn1`, the CC50 with Trypanosoma cruzi [1] was 6.1 µM; with Trypanosoma cruzi [2], 1.9 µM. The MNTC in data set [3] was 51 µM. For the same compound, in data set [4], the selectivity ratio is 8.

`C/C(=N\N=c1/scc(-c2ccc(-c3ccccc3)cc2)n1-c1ccccc1)c1ccccn1`: the results for the CC50 with Trypanosoma cruzi [1] and with Trypanosoma cruzi [2] were 2 µM and 47.3 µM, respectively. Besides, the MNTC in [3] came to 7 µM. Also, the selectivity ratio in [4] came out at 4.

As for `C/C(=N\N=c1/scc(-c2ccc(F)cc2)n1-c1ccccc1)c1ccccn1`, the CC50 is 3.9 µM in the data set with Trypanosoma cruzi [1] and 3.1 µM with Trypanosoma cruzi [2]. The MNTC in [3] is 35 µM. Further, in data set [4], the selectivity ratio was determined as 9. Besides, the inhibition in data set [5] is 58%.
